The list is not random: actives were taken first. Their share in the collection is about 2.3%.
PLAP activator: activates human placental alkaline phosphatase; hit rate 1.2% among 96,000; activation fold at 20 µM; P05187; purified PLAP enzyme, luminescent substrate read-out; stronger effect = higher value; in the data active = activation fold above about 2
Ecoli tolC: growth inhibitors of E. coli BW25113 tolC mutant. growth inhibition, % at 10 µM (by protocol). AID 573. OD615. hit rate 2.2% among 65,000;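 active = growth inhibition at or above a cutoff equal to the mean over every tested compound plus 3 SD, cut at about 60% in these data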;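 note: growth measured after 20 h incubation at 37 °C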
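System: E. coli ΔtolC::kan strain BW25113; Buffer or medium: LB broth supplemented with 50 µg/mL kanamycin; Compound: 10 µM final, single dose; Incubation: bacterial growth with compound for 20 h at 37 °C; Signal: A615 absorbance measurement; Evaluation: growth inhibition in percent.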
HePTP inhibitor: blocks human HePTP tyrosine phosphatase | P35236 | recombinant HePTP phosphatase activity, OD absorbance | inhibition, % at 20 µM | hit rate 0.64% among 110,000; in the data active = inhibition above about 50%;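 note: plate controls were vehicle for no effect and reference inhibitor for full effect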
Target sequence (P35236 whole entry, looked up): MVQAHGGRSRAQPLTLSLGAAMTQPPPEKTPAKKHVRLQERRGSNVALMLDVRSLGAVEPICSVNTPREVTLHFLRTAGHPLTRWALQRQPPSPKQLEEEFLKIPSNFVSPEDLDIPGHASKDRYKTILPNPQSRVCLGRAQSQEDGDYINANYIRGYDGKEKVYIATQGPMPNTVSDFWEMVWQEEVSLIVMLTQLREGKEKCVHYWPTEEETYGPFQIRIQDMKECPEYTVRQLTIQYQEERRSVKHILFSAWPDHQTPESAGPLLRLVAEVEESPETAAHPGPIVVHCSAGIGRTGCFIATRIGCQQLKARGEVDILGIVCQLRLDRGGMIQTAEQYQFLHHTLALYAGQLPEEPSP
AP ELISA ortho: alternative pathway complement inhibition, orthogonal assay. inhibition, % at 5 µM. AID 1235. hit rate 0.08% among 62,000. Human serum alternative complement pathway, LPS-coated ELISA, C3 deposition; tested in compound mixtures;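 active = inhibition above 30% in each of the two pooled mixtures holding the compound, so the lower value exceeds 30%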;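 note: 0% = serum in Mg-EGTA without compound and 100% = EDTA serum blank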
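Test system: human serum complement alternative pathway, C3 deposition onto LPS / Medium: Mg2+-EGTA GVB++ buffer containing human serum at 1:15 dilution / Probe or stimulus: Plate-bound LPS / Times: 1 h at 37 °C / Signal: ELISA with HRP anti-human C3 antibody, TMB substrate, absorbance 450 nm / Measure: percent inhibition / Repeats: two pool placements per compound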
Ecoli WT expand: blocks growth of wild type E. coli BW25113 | AID 710 | hit rate 0.15% among 98,000 | growth inhibition, % at 100 µM | OD600 absorbance;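 active = growth inhibition above about 50% at one test dose, limit read from the data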;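 note: growth measured after 20 h incubation at 37 °C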
An asterisk follows results filed as active; / = no result given.

SMILES	PLAP activator	Ecoli tolC	HePTP inhibitor	AP ELISA ortho	Ecoli WT expand
c1nc(N2CCOCC2)c2c3c(sc2n1)CCCC3	1.1	15	4	-7	2
CCCNC(=O)CCC(=O)Nc1ncc(-c2ccc(C)cc2)n1C	2.2*	38	-4	12	6
COc1ccc2nc(N3CCC(C)CC3)c(C#N)cc2c1	1.4	97*	11	11	5
COC(C(=O)Nc1ccc(S(=O)(=O)N2CCCCC2)cc1)c1ccccc1 (centres undefined)	2*	/	/	/	-3
O=C(Nc1ccc(C(F)(F)F)cc1)c1cc(-c2cccnc2)nc2ccc(Br)cc12	1	/	/	/	-1
NC(N)=N/N=C/c1ccc(OCc2ccccc2Cl)cc1	1.1	/	/	/	99*
COc1ccc(OC)c(/C=C2\SC(=S)N(NC(=O)c3ccccc3)C2=O)c1	/	/	9	/	/
O=C(NNC(=O)c1ccc(SCC2CCCO2)c([N+](=O)[O-])c1)c1ccc(Cl)c([N+](=O)[O-])c1 (centres undefined)	2.4*	/	/	/	-1
Nc1nc(Nc2ccc(Cl)cc2)nc2ccccc12	0.7	/	/	/	93*
COc1ccc(/C=N\OCC(=O)Nc2oc(-c3ccccc3)c(-c3ccccc3)c2C#N)cc1	/	/	0	/	/
Cc1cc(C)n(-c2nc(NCC(C)O)c3c4c(sc3n2)CCCC4)n1 (centres undefined)	1.6	94*	-6	9	-3
O=C(C1CCN(CCCc2ccccc2)CC1)N1CCCCC1	1.5	/	/	/	6
CCc1c(C)[nH]c2nc3ccccc3n2c1=O	2.3*	/	/	/	-7
Cc1cc(NC(=O)CCN2C(=O)/C(=C/c3ccccc3)SC2=S)no1	/	/	7	/	/
CC1CCCN(C(=O)CSc2nnc3n(C4CCCC4)c(=O)c4ccccc4n23)C1 (centres undefined)	1.5	44	-1	35*	9
CCN1C(=O)/C(=C/c2ccc(C(C)(C)C)cc2)SC1=S	/	/	-4	/	/
O=C(O)c1ccc(N2C(=O)C=CC2=O)cc1Cl	/	/	47	/	/
CCc1nc2sc3ccccc3c(=O)c2c(=O)n1CCOC	1.1	/	/	/	4
CCCN(CCC)c1ncnc2nc[nH]c12	2.3*	-5	1	6	4
Cc1ccccc1-c1nc(CN2CCC(C(=O)NC3CCN(Cc4ccccc4)CC3)CC2)c(C)o1	/	2	18	17	/
O=C(CN1CCN(c2cccc(C(F)(F)F)c2)CC1)Nc1cccc(C(F)(F)F)c1	1.4	/	/	/	-3
COC(=O)c1[nH]c2ccc(Cl)cc2c1NC(=O)CN1CCc2cc(OC)c(OC)cc2C1	1.7	33	4	9	-7
CCOc1ccc(N(CC(=O)Nc2ccc(F)c(F)c2)S(=O)(=O)c2c(C)noc2C)cc1	1	-9	-10	-2	-9
O=C1CC(c2ccco2)CC(O)=C1C=Nc1cc(Cl)ccc1O (centres undefined)	2.5*	-6	7	/	1
Cc1nnc(SCCn2c(N3CCC(Cc4ccccc4)CC3)nc3c2c(=O)[nH]c(=O)n3C)s1	/	5	-7	3	/
SMILES	PLAP activator	Ecoli tolC	HePTP inhibitor	AP ELISA ortho	Ecoli WT expand
Oc1c(C=Nc2cccc3nsnc23)sc2ccccc12	/	/	3	/	/
Cc1ccccc1Nc1nc(N)nc(COC(=O)CCS(=O)(=O)c2ccccc2)n1	1	-6	10	11	6
Cc1nc(SCC(=O)NCc2ccco2)[nH]c(=O)c1C	1	/	/	/	5
COc1ccc(CC(=O)Nc2ccc(-c3nc4ccccc4o3)c(O)c2)cc1OC	/	/	89*	/	/
CCOCCOC(=O)c1cccc(NC(=O)Cc2ccccc2)c1	/	/	0	/	/
CCC(=O)N1CCc2cc(S(=O)(=O)NC(CC(C)C)C(=O)N3CCc4ccccc43)ccc21 (centres undefined)	1	-3	2	7	-3
COc1ccc(C(=O)n2c(-c3ccco3)nc3ccccc32)cc1	1.2	64*	5	7	-6
COc1cccc(Cn2c(Oc3ccccc3)nc3c2c(=O)n(C)c(=O)n3C)c1	1.5	3	-9	-5	4
Nc1ncnc2nc(SCc3ccc(Cl)cc3Cl)[nH]c12	2.3*	/	/	/	-2
OC(c1cccc(OCc2ccccc2)c1)c1nnc(-c2ccccc2)o1 (centres undefined)	1.1	75*	14	8	-10
Cc1cccc(N2C(=O)/C(=C/c3ccc(Br)cc3)SC2=S)c1C	/	/	8	/	/
O=C(CSc1nc2ccccc2s1)Nc1nc2ccccc2s1	/	/	0	/	/
Cc1ccc(N(CC(=O)Nc2ccc3c(c2)OCCO3)S(=O)(=O)c2c(C)noc2C)cc1	1	65*	10	15	-8
CCN1CCN(c2nc3ccccc3nc2C(C#N)S(=O)(=O)c2ccc(C)c(C)c2)CC1 (centres undefined)	2*	/	/	/	6
Cc1ccc(C2C3=C(CC(C)(C)CC3=O)N(CCN3CCOCC3)C3=C2C(=O)CC(C)(C)C3)cc1	2.1*	1	-1	12	6

Compound activity deposited in PubChem by several laboratories.
